Screening results from PubChem BioAssay.
This is a sample that favours compounds with a hit; in the whole collection about 2.3% have one here.
MC4R ag barr: agonists of human melanocortin 4 receptor (MC4R) beta-arrestin; P32245; U2OS MC4R beta-arrestin complementation, luminescence; percent of melanotan II response, DMSO zero; activation, % at 8.9 µM; hit rate 0.98% among 360,000;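 active = activation above a per-plate cutoff, the mean activation of sample wells on that plate plus 3 SD, cut at about 8% in these data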
Target sequence (P32245 whole entry, looked up): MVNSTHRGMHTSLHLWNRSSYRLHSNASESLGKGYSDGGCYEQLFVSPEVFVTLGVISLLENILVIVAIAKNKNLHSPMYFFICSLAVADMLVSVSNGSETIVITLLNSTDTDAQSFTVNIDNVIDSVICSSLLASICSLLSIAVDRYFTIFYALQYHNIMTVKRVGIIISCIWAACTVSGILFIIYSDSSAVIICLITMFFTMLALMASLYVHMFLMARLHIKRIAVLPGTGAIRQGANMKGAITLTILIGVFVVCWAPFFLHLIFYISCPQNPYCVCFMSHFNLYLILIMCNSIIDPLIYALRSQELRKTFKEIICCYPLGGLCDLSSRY
MC4R antagonist: blocks human MC4R cAMP signaling; AID 540295; hit rate 0.48% among 360,000; MC4R-expressing cells, MTII-stimulated cAMP, LANCE TR-FRET; inhibition, % at 6.5 µM;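 active = inhibition above its plate's cutoff, the mean of tested wells on that plate plus 3 SD, cut at about 29% in these data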;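 also: 0% = Melanotan II alone and 100% = Melanotan II plus saturating MCL0020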
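System: U2OS cells stably expressing human melanocortin 4 receptor (MC4R). Reagent: Melanotan II challenge after compound preincubation. Doses: 6.5 µM. Times: 30-min compound, 1-h challenge, 1-h detection, room temperature. Measured by: TR-FRET with Eu-cAMP and labeled anti-cAMP, 671 nm. Replicates: singlicate.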
MsrA inh: bovine MsrA inhibition | purified bovine MsrA, absorbance read-out | inhibition, % at 15.5 µM | hit rate 0.75% among 360,000 | AID 651718;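 also: 0% = vehicle wells with enzyme and 100% = reference inhibitor wells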
bovine MsrA act: activates bovine MsrA enzyme. purified bovine MsrA, absorbance read-out. activation, % at 10.6 µM. hit rate 0.3% among 360,000. AID 602163; in the data active = activation above about 7.5%;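 also: 0% = vehicle and 100% = reference activator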
MsrA conf: bovine MsrA inhibition, confirmed; AID 651822; purified bovine MsrA, absorbance read-out; inhibition, % at 15.5 µM; shares compounds with MsrA inh; hit rate 41% among 2,300;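 also: coupled to thioredoxin reductase with NADPH and selenocystamine and DMSO as substrate; 0% = vehicle only and 100% = full effect of reference inhibitor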
Starred values were filed as active, the others as inactive; · = no result shown. Rule as the data show it, unless noted: active = inhibition above about 4.5%; inactive = the rest.

SMILES | MC4R ag barr | MC4R antagonist | MsrA inh | bovine MsrA act | MsrA conf
COc1ccc(C(=O)OCC(=O)c2c[nH]c3ccccc23)c(OC)c1 | -1 | -7 | 0 | -3 | ·
COc1ccc(/C=N/NC(=S)SC)cc1OC | -2 | 8 | 6.2* | -4 | 4
Cc1ccc2nc(NC(=O)CCNS(=O)(=O)c3cccs3)sc2c1 | 0 | 3 | 0 | 0 | ·
Cc1cc(C)c(S(=O)(=O)N2CCN(S(=O)(=O)N3CCC(C)CC3)CC2)c(C)c1 | 0 | 0 | -1 | -2 | ·
CCCn1c(SC/C(O)=C(\C#N)c2nc3ccccc3[nH]2)n[nH]c1=O | -3 | 8 | 4.7* | -5 | 2
Cc1cc(C(=O)N/N=C/C=C/c2ccc(Br)cc2)n[nH]1 | 0 | -3 | 6.0* | -3 | 3
COc1ccccc1-c1cc(C(F)(F)F)nc(N2CCOCC2)n1 | 5 | 8 | 12* | -3 | 13*
Cc1cnc(NC(=O)CSc2nc3ccccc3s2)s1 | 1 | 3 | 0 | 0 | ·
O=C(O)c1ccc(/C=N/NC(=S)NCCN2CCOCC2)cc1 | 4 | -1 | 6.1* | -12 | 2
O=C(Nc1ccc(Cc2ccncc2)cc1)c1cc([N+](=O)[O-])ccc1N1CCOCC1 | -3 | 4 | 1 | -3 | ·
O=c1nccc(N/N=C/c2cccc(O)c2)[nH]1 | 0 | -2 | 6.8* | -1 | 4
CC1(C)CC(N2CCCC2)=CC(=[N+]2CCCCCC2)C1 | 0 | 2 | 6.7* | -10 | 4.9*
Cc1cc(OCC(=O)N2CCc3ccccc3C2)c2c(-c3ccccc3)cc(=O)oc2c1 | 0 | -13 | 15* | -3 | 14*
COC(=O)CNC(=O)c1ccc(=O)oc1 | -1 | 14 | 5.8* | -7 | 5.3*
CC(NC(=O)c1cccnc1)C(c1ccccc1)N1CCN(C)CC1 (stereo unspecified) | 2 | 7 | 0 | -3 | ·
COc1ccc(C)cc1S(=O)(=O)Nc1ccc(F)cc1 | -3 | 5 | 0 | -7 | ·
O=C(CCCN=C1NS(=O)(=O)c2ccccc21)OCc1cc([N+](=O)[O-])cc2c1OCOC2 | -1 | 21 | 0 | -4 | ·
CN=Cc1nc(-c2ccccc2)oc1O | 1 | -2 | 9.9* | -12 | 7.3*
COc1ccc(C2=NS(=O)(=O)N(C)C(C(=O)N3CCN(C)CC3)=C2)cc1 | 1 | 3 | 5.9* | -4 | 3
O=C(COC(=O)Cc1n[nH]c(=O)c2ccccc12)Nc1cccc(C(F)(F)F)c1 | -2 | 1 | -1 | 0 | ·
Cc1cc(N2C(=O)C(O)=C(C(=O)c3cc4ccccc4o3)C2c2ccc([N+](=O)[O-])cc2)no1 (stereo unspecified) | -1 | -1 | 0 | -3 | ·
O=[N+]([O-])c1cc(Br)cc(C=Nc2ccc3c(c2)OCO3)c1O | -1 | 2 | 0 | -4 | ·
Nc1ccc2nc(-c3ccc(N)c(Cl)c3)[nH]c2c1 | 1 | 1 | 5.5* | -1 | 5.5*
Nc1nc2c(c(=O)[nH]1)C(c1ccccc1)C1=C(N2)c2ccccc2C1=O (stereo unspecified) | -4 | 1 | 0 | -1 | ·
CCN1CCN(c2ccc(NC(=O)c3cccc(N4CCCC4=O)c3)cc2)CC1 | 0 | -6 | 0 | 1 | ·
SMILES | MC4R ag barr | MC4R antagonist | MsrA inh | bovine MsrA act | MsrA conf
COc1cc(/C=N/Nc2ccc(S(N)(=O)=O)cc2)cc(OC)c1OC | 0 | 0 | 5.6* | -2 | 6.3*
Cc1nn(Cc2c(F)c(F)c(F)c(F)c2F)c(C)c1NC(=O)c1ccc(COc2cc(Cl)ccc2Cl)cc1 | 3 | 1 | 0 | -1 | ·
c1ccc2nc(-c3nc4ccccc4[nH]3)ccc2c1 | 1 | -2 | 5.0* | -4 | 4.7*
O=S(=O)(NC1=NCCCCC1)c1ccc(F)cc1F | -3 | 3 | 1 | -1 | ·
Cc1cc(C)c[n+](-c2[nH]c(=O)sc2/C=N/NC([S-])=Nc2ccccc2)c1 | -2 | -14 | 4.9* | -3 | 6.2*
COc1ccc(-c2cc(-c3ccccc3)nc(=O)[nH]2)cc1 | 0 | 2 | 5.3* | -6 | 3
Cc1ccc2oc(-c3ccco3)cc(=O)c2c1 | -1 | -3 | 7.7* | -6 | 5.4*
CCN(CC)C1=CC(=[N+]2CCCC2)CC(C)(C)C1 | -1 | -6 | 5.7* | -7 | 4
COc1ccc(C)cc1NC(=O)C(Sc1nnc(Nc2cc(C)ccc2OC)s1)c1ccccc1 (stereo unspecified) | -1 | 10 | 5.2* | -2 | 1
CCOC(=O)/C(C#N)=C1/C=CN(C)C(C)=N1 | 0 | 6 | 6.6* | -7 | 6.0*
COc1cc(/C=N/NC(=O)C(=O)NCc2ccco2)cc(Br)c1O | -1 | -3 | 6.0* | -7 | 4
O=C(c1ccc(OC2CCN(Cc3ccc(C(F)(F)F)cc3)CC2)cc1)N1CCCCC1 | 0 | -4 | 0 | 1 | ·
CCOc1ccc(-n2c(N)c(C(=O)NCc3cccnc3)sc2=S)cc1 | -1 | 0 | 1 | -5 | ·
O=C(c1ccco1)c1cc2c(ccc3ccccc32)oc1=O | 1 | -5 | 13* | -4 | 28*
Fc1ccccc1CSc1nc2ccccc2[nH]1 | 0 | -6 | 1 | -8 | ·
CC(=O)Nc1cc(-c2ccccc2N(C)C)cn2c(-c3ccc(S(C)(=O)=O)cc3)cnc12 | 3 | 14 | 1 | -1 | ·
O=C(Nc1ccc2nc(-c3ccc(Br)o3)[nH]c2c1)c1ccco1 | 0 | 6 | 6.5* | -9 | 6.6*
COc1ccc(CC(N)c2csc(Nc3cccc(OC)n3)n2)cc1 (stereo unspecified) | 2 | -12 | -1 | 1 | ·
C=CCn1c(=NC(=O)c2cc(-c3cccs3)nc3ccccc23)sc2cc(S(N)(=O)=O)ccc21 | -4 | 1 | 3 | 0 | ·
O=C(O)c1ccc(N/N=C/c2cccc(F)c2)cc1 | 1 | 3 | 6.8* | -2 | 6.7*
O=C(Nc1ccc(N=Nc2ccccc2)cc1)c1ccc(Cl)cc1Cl | 0 | -17 | 1 | -5 | ·
CCOC(=O)c1[nH]c2ccc(OC)cc2c1NC(=O)/C=C/c1ccc2c(c1)OCO2 | 6 | -11 | -1 | -4 | ·
O=C(O)/C=C/c1ccc(-c2cccc(C(F)(F)F)c2)o1 | -1 | 3 | 6.0* | -6 | 4
Cc1ccc(-c2nsc(SCC(=O)NCc3ccc4c(c3)OCO4)n2)cc1 | 0 | 5 | -1 | -4 | ·
COc1ccc2nc(NC(=O)c3ccco3)sc2c1 | 0 | 8 | 4.7* | -2 | 3
COc1ccc([N+](=O)[O-])cc1NC(=S)NC(=O)C(C)(C)C | -4 | 6 | 0 | 3 | ·
CCOC(=O)C1C(=O)NC(N2CCCCC2)=NC1C(C)C (stereo unspecified) | -2 | 11 | 0 | -2 | ·
